Results from ChEMBL document CHEMBL1155153, “Measurement of voriconazole activity against Candida albicans, C. glabrata, and C. parapsilosis isolates using time-kill methods validated by high-performance liquid chromatography” (2007).
Converted amounts (≈) assume the structure as drawn.

What was measured:
Assay type in all cases: functional
[1] = tested on: Candida albicans; assay: Antifungal activity against Candida albicans ATCC 90029 by Etest
Summary of the method: (§1)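 MIC by Etest, checked against the CLSI (NCCLS M27-A2) broth microdilution method. Both methods agreed within twofold.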

[2] = tested on: Candida albicans; assay: Antifungal activity against Candida albicans SC5314 by Etest; summary of the method: as §1
[3] = tested on: Nakaseomyces glabratus; assay: Antifungal activity against Candida glabrata isolate 1 by Etest; summary of the method: as §1
[4] = tested on: Nakaseomyces glabratus; assay: Antifungal activity against Candida glabrata isolate 2 by Etest; summary of the method: as §1
[5] = tested on: Candida parapsilosis; assay: Antifungal activity against Candida parapsilosis isolate 1 by Etest; details: Lodderomyces parapsilosis; summary of the method: as §1
[6] = tested on: Candida parapsilosis; assay: Antifungal activity against Candida parapsilosis isolate 2 by Etest; details: Lodderomyces parapsilosis
[7] = tested on: Candida albicans; assay: Antifungal activity against Candida albicans ATCC 90029 assessed as maximum log cell kill at MIC after 24 hrs by time-kill method
[8] = tested on: Candida albicans; assay: Antifungal activity against Candida albicans ATCC 90029 assessed as maximum log cell kill at 4 times MIC after 24 hrs by time-kill method
[9] = tested on: Candida albicans; assay: Antifungal activity against Candida albicans ATCC 90029 assessed as maximum log cell kill at 16 times MIC after 24 hrs by time-kill method
[10] = tested on: Candida albicans; assay: Antifungal activity against Candida albicans ATCC 90029 assessed as maximum log cell kill at MIC after 24 to 48 hrs by time-kill method
[11] = tested on: Candida albicans; assay: Antifungal activity against Candida albicans ATCC 90029 assessed as maximum log cell kill at 4 times MIC after 24 to 48 hrs by time-kill method
[12] = tested on: Candida albicans; assay: Antifungal activity against Candida albicans ATCC 90029 assessed as maximum log cell kill at 16 times MIC after 24 to 48 hrs by time-kill method
[13] = tested on: Candida albicans; assay: Antifungal activity against Candida albicans ATCC 90029 assessed as maximum log cell kill at MIC after >48 hrs by time-kill method
[14] = tested on: Candida albicans; assay: Antifungal activity against Candida albicans ATCC 90029 assessed as maximum log cell kill at 4 times MIC after >48 hrs by time-kill method
[15] = tested on: Candida albicans; assay: Antifungal activity against Candida albicans ATCC 90029 assessed as maximum log cell kill at 16 times MIC after >48 hrs by time-kill method
[16] = tested on: Candida albicans; assay: Antifungal activity against Candida albicans SC5314 assessed as maximum log cell kill at MIC after 24 hrs by time-kill method
[17] = tested on: Candida albicans; assay: Antifungal activity against Candida albicans SC5314 assessed as maximum log cell kill at 4 times MIC after 24 hrs by time-kill method
[18] = tested on: Candida albicans; assay: Antifungal activity against Candida albicans SC5314 assessed as maximum log cell kill at 16 times MIC after 24 hrs by time-kill method
[19] = tested on: Candida albicans; assay: Antifungal activity against Candida albicans SC5314 assessed as maximum log cell kill at MIC after 24 to 48 hrs by time-kill method
[20] = tested on: Nakaseomyces glabratus; assay: Antifungal activity against Candida glabrata isolate 1 assessed as maximum log cell kill at 4 times MIC after 24 hrs by time-kill method
[21] = tested on: Candida albicans; assay: Antifungal activity against Candida albicans SC5314 assessed as maximum log cell kill at 4 times MIC after 24 to 48 hrs by time-kill method
[22] = tested on: Candida albicans; assay: Antifungal activity against Candida albicans SC5314 assessed as maximum log cell kill at 16 times MIC after 24 to 48 hrs by time-kill method
[23] = tested on: Nakaseomyces glabratus; assay: Antifungal activity against Candida glabrata isolate 1 assessed as maximum log cell kill at MIC after 24 hrs by time-kill method
[24] = tested on: Nakaseomyces glabratus; assay: Antifungal activity against Candida glabrata isolate 1 assessed as maximum log cell kill at 16 times MIC after 24 hrs by time-kill method
[25] = tested on: Nakaseomyces glabratus; assay: Antifungal activity against Candida glabrata isolate 1 assessed as maximum log cell kill at MIC after 24 to 48 hrs by time-kill method
[26] = tested on: Nakaseomyces glabratus; assay: Antifungal activity against Candida glabrata isolate 1 assessed as maximum log cell kill at 4 times MIC after 24 to 48 hrs by time-kill method
[27] = tested on: Nakaseomyces glabratus; assay: Antifungal activity against Candida glabrata isolate 1 assessed as maximum log cell kill at 16 times MIC after 24 to 48 hrs by time-kill method
[28] = tested on: Nakaseomyces glabratus; assay: Antifungal activity against Candida glabrata isolate 1 assessed as maximum log cell kill at MIC after >48 hrs by time-kill method
[29] = tested on: Nakaseomyces glabratus; assay: Antifungal activity against Candida glabrata isolate 1 assessed as maximum log cell kill at 4 times MIC after >48 hrs by time-kill method
[30] = tested on: Nakaseomyces glabratus; assay: Antifungal activity against Candida glabrata isolate 1 assessed as maximum log cell kill at 16 times MIC after >48 hrs by time-kill method
[31] = tested on: Nakaseomyces glabratus; assay: Antifungal activity against Candida glabrata isolate 2 assessed as maximum log cell kill at MIC after 24 hrs by time-kill method
[32] = tested on: Nakaseomyces glabratus; assay: Antifungal activity against Candida glabrata isolate 2 assessed as maximum log cell kill at 4 times MIC after 24 hrs by time-kill method
[33] = tested on: Nakaseomyces glabratus; assay: Antifungal activity against Candida glabrata isolate 2 assessed as maximum log cell kill at 16 times MIC after 24 hrs by time-kill method
[34] = tested on: Nakaseomyces glabratus; assay: Antifungal activity against Candida glabrata isolate 2 assessed as maximum log cell kill at MIC after 24 to 48 hrs by time-kill method
[35] = tested on: Nakaseomyces glabratus; assay: Antifungal activity against Candida glabrata isolate 2 assessed as maximum log cell kill at 4 times MIC after 24 to 48 hrs by time-kill method
[36] = tested on: Nakaseomyces glabratus; assay: Antifungal activity against Candida glabrata isolate 2 assessed as maximum log cell kill at 16 times MIC after 24 to 48 hrs by time-kill method
[37] = tested on: Nakaseomyces glabratus; assay: Antifungal activity against Candida glabrata isolate 2 assessed as maximum log cell kill at MIC after >48 hrs by time-kill method
[38] = tested on: Nakaseomyces glabratus; assay: Antifungal activity against Candida glabrata isolate 2 assessed as maximum log cell kill at 4 times MIC after >48 hrs by time-kill method
[39] = tested on: Nakaseomyces glabratus; assay: Antifungal activity against Candida glabrata isolate 2 assessed as maximum log cell kill at 16 times MIC after >48 hrs by time-kill method
[40] = tested on: Candida parapsilosis; assay: Antifungal activity against Candida parapsilosis isolate 1 assessed as maximum log cell kill at MIC after 24 hrs by time-kill method
[41] = tested on: Candida parapsilosis; assay: Antifungal activity against Candida parapsilosis isolate 1 assessed as maximum log cell kill at 4 times MIC after 24 hrs by time-kill method
[42] = tested on: Candida parapsilosis; assay: Antifungal activity against Candida parapsilosis isolate 1 assessed as maximum log cell kill at 16 times MIC after 24 hrs by time-kill method
[43] = tested on: Candida parapsilosis; assay: Antifungal activity against Candida parapsilosis isolate 1 assessed as maximum log cell kill at MIC after 24 to 48 hrs by time-kill method
[44] = tested on: Candida parapsilosis; assay: Antifungal activity against Candida parapsilosis isolate 1 assessed as maximum log cell kill at 4 times MIC after 24 to 48 hrs by time-kill method
[45] = tested on: Candida parapsilosis; assay: Antifungal activity against Candida parapsilosis isolate 1 assessed as maximum log cell kill at 16 times MIC after 24 to 48 hrs by time-kill method
[46] = tested on: Candida parapsilosis; assay: Antifungal activity against Candida parapsilosis isolate 1 assessed as maximum log cell kill at MIC after >48 hrs by time-kill method
[47] = tested on: Candida parapsilosis; assay: Antifungal activity against Candida parapsilosis isolate 1 assessed as maximum log cell kill at 4 times MIC after >48 hrs by time-kill method
[48] = tested on: Candida parapsilosis; assay: Antifungal activity against Candida parapsilosis isolate 1 assessed as maximum log cell kill at 16 times MIC after >48 hrs by time-kill method
[49] = tested on: Candida parapsilosis; assay: Antifungal activity against Candida parapsilosis isolate 2 assessed as maximum log cell kill at MIC after 24 hrs by time-kill method
Summary of the method: (§2)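 Bloodstream isolate colonies from 48-h Sabouraud dextrose agar cultures were suspended in sterile water. […] Samples taken 0–72 h were plated for CFU. Value is the maximum log difference from drug-free control per time window. Run in duplicate.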

[50] = tested on: Candida parapsilosis; assay: Antifungal activity against Candida parapsilosis isolate 2 assessed as maximum log cell kill at 4 times MIC after 24 hrs by time-kill method; summary of the method: as §2
[51] = tested on: Candida parapsilosis; assay: Antifungal activity against Candida parapsilosis isolate 2 assessed as maximum log cell kill at 16 times MIC after 24 hrs by time-kill method
[52] = tested on: Candida parapsilosis; assay: Antifungal activity against Candida parapsilosis isolate 2 assessed as maximum log cell kill at MIC after 24 to 48 hrs by time-kill method; summary of the method: as §2
[53] = tested on: Candida parapsilosis; assay: Antifungal activity against Candida parapsilosis isolate 2 assessed as maximum log cell kill at 4 times MIC after 24 to 48 hrs by time-kill method; summary of the method: as §2
[54] = tested on: Candida parapsilosis; assay: Antifungal activity against Candida parapsilosis isolate 2 assessed as maximum log cell kill at 16 times MIC after 24 to 48 hrs by time-kill method
[55] = tested on: Candida parapsilosis; assay: Antifungal activity against Candida parapsilosis isolate 2 assessed as maximum log cell kill at MIC after >48 hrs by time-kill method; summary of the method: as §2
[56] = tested on: Candida parapsilosis; assay: Antifungal activity against Candida parapsilosis isolate 2 assessed as maximum log cell kill at 4 times MIC after >48 hrs by time-kill method; summary of the method: as §2
[57] = tested on: Candida parapsilosis; assay: Antifungal activity against Candida parapsilosis isolate 2 assessed as maximum log cell kill at 16 times MIC after >48 hrs by time-kill method

For `C[C@@H](c1ncncc1F)[C@](O)(Cn1cncn1)c1ccc(F)cc1F` [VORICONAZOLE], the MIC [1] was 8 ng/mL (≈ 0.0229 µM), the MIC [2] was 0.012 µg/mL (≈ 0.0344 µM) and the MIC [3] was 0.19 µg/mL (≈ 0.544 µM). For the same molecule, the MIC [4] was 0.032 µg/mL (≈ 0.0916 µM), the MIC [5] was 8 ng/mL (≈ 0.0229 µM) and the MIC [6] was 0.016 µg/mL (≈ 0.0458 µM). It also gave an LCK [7] of -1.23, an LCK [8] of -1.34 and an LCK [9] of -1.34. The LCK [10] was -1.77, the LCK [11] was -1.84 and the LCK [12] was -1.96. The LCK [13] was -1.63, the LCK [14] was -1.9 and the LCK [15] was -1.89. For the same molecule, the LCK [16] was -0.61, the LCK [17] was -0.51 and the LCK [18] was -0.54. For the same molecule, the LCK [19] was -0.56, the LCK [20] was -0.49 and the LCK [21] was -0.53. The LCK [22] was -0.58, the LCK [23] was -0.43 and the LCK [24] was -0.59. The LCK [25] was -0.74, the LCK [26] was -0.78 and the LCK [27] was -1. It also gave an LCK [28] of -0.99, an LCK [29] of -1.08 and an LCK [30] of -1.17. For the same molecule, the LCK [31] was -1.02, the LCK [32] was -1.1 and the LCK [33] was -1.15. For the same molecule, the LCK [34] was -2.23, the LCK [35] was -2.39 and the LCK [36] was -2.49. For the same molecule, the LCK [37] was -2.78, the LCK [38] was -2.99 and the LCK [39] was -3.02. It also gave an LCK [40] of -0.99, an LCK [41] of -1.64 and an LCK [42] of -1.68. The LCK [43] was -0.91, the LCK [44] was -2.67 and the LCK [45] was -2.74. For the same molecule, the LCK [46] was -0.67, the LCK [47] was -2.37 and the LCK [48] was -2.69. The LCK [49] was -1.86, the LCK [50] was -2.7 and the LCK [51] was -3.93. The LCK [52] was -1.03, the LCK [53] was -2.13 and the LCK [54] was -3.94. The LCK [55] was -0.88, the LCK [56] was -1.12 and the LCK [57] was -4.15.
